One block for each compound: values may come before it. Active and inactive are the calls of the source. The calls are words filed in the database; no cut-off is given here.
Columns and labels:
[1] = Solubility of the compound; type: physicochemical
[2] = target: T1, Polyunsaturated fatty acid lipoxygenase ALOX15 (Homo sapiens, UniProt P16050); test: Inhibition of human N-terminal His6-tagged reticulocyte 15-lipoxygenase-1 after 15 mins by UV-vis spectrophotometer analysis; conditions: for Ki: read-out: Ki(app)
T1 sequence (P16050 whole entry): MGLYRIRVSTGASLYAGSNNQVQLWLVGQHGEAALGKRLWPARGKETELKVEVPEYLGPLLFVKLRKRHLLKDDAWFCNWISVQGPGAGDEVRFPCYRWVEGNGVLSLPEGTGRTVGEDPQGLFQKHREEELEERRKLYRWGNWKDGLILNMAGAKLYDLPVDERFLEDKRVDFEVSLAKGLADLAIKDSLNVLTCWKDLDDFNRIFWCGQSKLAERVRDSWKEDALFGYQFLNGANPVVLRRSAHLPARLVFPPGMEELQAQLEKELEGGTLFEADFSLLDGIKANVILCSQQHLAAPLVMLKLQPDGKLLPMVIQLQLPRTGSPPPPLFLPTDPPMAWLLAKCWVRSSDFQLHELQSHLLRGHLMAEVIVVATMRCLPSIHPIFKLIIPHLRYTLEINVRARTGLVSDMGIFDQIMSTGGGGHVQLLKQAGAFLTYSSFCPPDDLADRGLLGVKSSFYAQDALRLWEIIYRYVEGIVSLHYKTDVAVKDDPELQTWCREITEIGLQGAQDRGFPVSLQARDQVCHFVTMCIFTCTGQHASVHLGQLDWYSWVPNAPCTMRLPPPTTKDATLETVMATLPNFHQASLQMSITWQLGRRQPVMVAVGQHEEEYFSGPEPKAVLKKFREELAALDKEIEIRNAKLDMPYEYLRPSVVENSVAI

Homo sapiens [3] = organism: Homo sapiens; test: Selectivity ratio of IC50 for human COX2 over IC50 for human N-terminal His6-tagged reticulocyte 15-lipoxygenase-1
Method in brief: (§1)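 COX inhibition: ~2 μg ovine COX-1 or human COX-2 preincubated 20 min with inhibitor, then added to 0.1 M Tris-HCl pH 8.0, 5 mM EDTA, 2 mM phenol, 1 μM hematin, 100 μM arachidonic acid at 37 °C; oxygen consumption via oxygen electrode; ibuprofen and DMSO as controls.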

Homo sapiens [4] = organism: Homo sapiens; test: Selectivity ratio of IC50 for human N-terminal His6-tagged platelet 12-lipoxygenase over IC50 for human N-terminal His6-tagged reticulocyte 15-lipoxygenase-1
Homo sapiens [5] = organism: Homo sapiens; test: Selectivity ratio of IC50 for human 5-lipoxygenase over IC50 for human N-terminal His6-tagged reticulocyte 15-lipoxygenase-1
[6] = target: T2, Polyunsaturated fatty acid lipoxygenase ALOX15B (Homo sapiens, UniProt O15296); test: Inhibition of human N-terminal His6-tagged epithelial 15-lipoxygenase-2 after 15 mins by UV-vis spectrophotometer analysis
T2 sequence (O15296 whole entry): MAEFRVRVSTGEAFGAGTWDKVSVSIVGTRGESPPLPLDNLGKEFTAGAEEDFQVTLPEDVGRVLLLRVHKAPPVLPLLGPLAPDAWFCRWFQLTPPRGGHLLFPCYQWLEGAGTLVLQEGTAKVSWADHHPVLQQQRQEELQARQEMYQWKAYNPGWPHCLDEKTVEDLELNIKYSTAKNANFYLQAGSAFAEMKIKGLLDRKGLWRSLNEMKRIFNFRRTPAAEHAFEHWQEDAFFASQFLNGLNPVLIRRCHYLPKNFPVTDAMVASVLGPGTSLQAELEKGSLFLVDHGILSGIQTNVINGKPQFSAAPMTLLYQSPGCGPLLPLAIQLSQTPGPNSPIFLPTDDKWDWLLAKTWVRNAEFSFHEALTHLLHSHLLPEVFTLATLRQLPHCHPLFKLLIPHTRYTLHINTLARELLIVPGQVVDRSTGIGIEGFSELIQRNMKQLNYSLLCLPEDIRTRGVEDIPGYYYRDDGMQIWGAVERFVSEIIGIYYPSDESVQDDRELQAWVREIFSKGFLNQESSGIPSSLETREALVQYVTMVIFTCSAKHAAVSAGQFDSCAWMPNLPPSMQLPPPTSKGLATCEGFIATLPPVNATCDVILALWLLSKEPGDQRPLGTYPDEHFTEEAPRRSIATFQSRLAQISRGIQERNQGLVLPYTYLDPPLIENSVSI

[7] = target: T3, Polyunsaturated fatty acid lipoxygenase ALOX12 (Homo sapiens, UniProt P18054); test: Inhibition of human N-terminal His6-tagged platelet 12-lipoxygenase after 15 mins by UV-vis spectrophotometer analysis
T3 sequence (P18054 whole entry): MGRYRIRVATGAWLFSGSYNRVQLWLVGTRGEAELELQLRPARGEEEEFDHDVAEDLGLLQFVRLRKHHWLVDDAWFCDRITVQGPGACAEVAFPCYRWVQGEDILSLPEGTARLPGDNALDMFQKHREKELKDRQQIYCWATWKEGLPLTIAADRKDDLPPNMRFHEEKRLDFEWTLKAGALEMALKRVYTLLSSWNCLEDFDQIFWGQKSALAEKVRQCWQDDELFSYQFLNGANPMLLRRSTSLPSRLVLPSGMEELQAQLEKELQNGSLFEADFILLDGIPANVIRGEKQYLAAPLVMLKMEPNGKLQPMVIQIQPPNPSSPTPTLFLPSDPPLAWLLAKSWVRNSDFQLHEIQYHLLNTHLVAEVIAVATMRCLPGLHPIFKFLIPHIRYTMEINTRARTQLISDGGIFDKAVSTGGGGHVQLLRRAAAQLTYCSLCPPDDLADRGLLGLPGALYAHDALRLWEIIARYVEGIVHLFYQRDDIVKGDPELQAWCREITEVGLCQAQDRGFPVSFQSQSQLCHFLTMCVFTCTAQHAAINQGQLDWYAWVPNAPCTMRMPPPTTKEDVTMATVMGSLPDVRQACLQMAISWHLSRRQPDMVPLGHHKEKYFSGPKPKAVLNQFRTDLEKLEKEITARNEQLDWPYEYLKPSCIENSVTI

[8] = Selectivity ratio of IC50 for ovine COX1 over IC50 for human N-terminal His6-tagged reticulocyte 15-lipoxygenase-1; method in brief: as §1
Homo sapiens [9] = organism: Homo sapiens; test: Selectivity ratio of IC50 for human N-terminal His6-tagged epithelial 15-lipoxygenase-2 over IC50 for human N-terminal His6-tagged reticulocyte 15-lipoxygenase-1
[10] = target: T4, Polyunsaturated fatty acid 5-lipoxygenase (Homo sapiens, UniProt P09917); test: Inhibition of human 5-lipoxygenase after 15 mins by UV-vis spectrophotometer analysis
T4 sequence (P09917 whole entry): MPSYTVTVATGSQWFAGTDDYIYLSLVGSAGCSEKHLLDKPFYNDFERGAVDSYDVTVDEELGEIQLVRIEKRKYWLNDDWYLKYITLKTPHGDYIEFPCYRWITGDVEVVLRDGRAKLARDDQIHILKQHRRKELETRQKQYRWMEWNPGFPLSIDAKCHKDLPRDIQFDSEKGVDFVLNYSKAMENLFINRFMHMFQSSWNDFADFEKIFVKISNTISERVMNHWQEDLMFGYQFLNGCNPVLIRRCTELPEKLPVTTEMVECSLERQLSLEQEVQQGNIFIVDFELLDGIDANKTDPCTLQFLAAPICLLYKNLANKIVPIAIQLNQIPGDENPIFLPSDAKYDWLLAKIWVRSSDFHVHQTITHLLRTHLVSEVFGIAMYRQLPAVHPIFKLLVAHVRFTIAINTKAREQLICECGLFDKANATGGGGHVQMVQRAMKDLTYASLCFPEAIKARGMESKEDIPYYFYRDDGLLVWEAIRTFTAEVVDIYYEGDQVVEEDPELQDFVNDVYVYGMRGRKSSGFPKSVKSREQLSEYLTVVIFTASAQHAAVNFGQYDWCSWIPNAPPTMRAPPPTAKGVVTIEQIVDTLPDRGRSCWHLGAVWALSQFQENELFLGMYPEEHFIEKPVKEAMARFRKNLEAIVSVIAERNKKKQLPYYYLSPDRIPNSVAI

[11] = tested on: Radical scavenging activity; test: Antioxidant activity assessed as DPPH free radical scavenging activity at 5 uM; type: functional
[12] = target: T1, Polyunsaturated fatty acid lipoxygenase ALOX15; test: Inhibition of human N-terminal His6-tagged reticulocyte 15-lipoxygenase-1 allosteric site assessed as 15-HPETE formation by Michaelis-Menten equation analysis
[13] = target: T1, Polyunsaturated fatty acid lipoxygenase ALOX15; test: Inhibition of human N-terminal His6-tagged reticulocyte 15-lipoxygenase-1 catalytic site assessed as 15-HPETE formation by Michaelis-Menten equation analysis

solubility [1]: Insoluble
SMILES: O=C(OCC#CCSc1nnc(-c2cc3ccccc3cc2O)o1)c1ccc(F)cc1

Ratio IC50 (Homo sapiens [3]): > 7500
Ratio IC50 (Homo sapiens [4]): > 7500
IC50 [2]: < 10 nM
Ki [2]: < 10 nM
IC50 [6]: > 100000 nM
IC50 [7]: > 100000 nM
Ratio IC50 [8]: > 7500
Ratio IC50 (Homo sapiens [9]): > 7500
IC50 [10]: > 30000 nM
SMILES: O=C(OCC#CCSc1nnc(-c2cccc3ccccc23)o1)c1ccc(C(F)(F)F)cc1

Ki [2]: < 10 nM
SMILES: O=C(OCC#CCSc1nnc(-c2ccc(F)cc2)o1)c1ccc(F)cc1

Ki [2]: < 10 nM
SMILES: O=C(OCC#CCSc1nnc(-c2cccc(F)c2)o1)c1ccc(F)cc1

Ki [2]: < 10 nM
SMILES: O=C(OCC#CCSc1nnc(-c2cccc3ccccc23)o1)c1ccc(F)cc1F

IC50 [6]: > 100000 nM
IC50 [7]: > 100000 nM
IC50 [10]: > 50000 nM
SMILES: O=C(OCC#CCSc1nnc(-c2cccc3ccccc23)o1)c1cccc(F)c1

Ratio IC50 (Homo sapiens [3]): > 7500
Ratio IC50 (Homo sapiens [4]): > 7500
IC50 [2]: < 10 nM
Ki [2]: < 10 nM
Ratio IC50 (Homo sapiens [5]): > 7500
IC50 [6]: > 100000 nM
IC50 [7]: > 100000 nM
Ratio IC50 [8]: > 7500
Ratio IC50 (Homo sapiens [9]): > 7500
IC50 [10]: > 75000 nM
SMILES: O=C(OCC#CCSc1nnc(-c2ccc(Cl)cc2)o1)c1ccc(F)cc1

Ratio IC50 (Homo sapiens [3]): > 7500
Ratio IC50 (Homo sapiens [4]): > 7500
IC50 [2]: < 10 nM
Ki [2]: < 10 nM
IC50 [6]: > 100000 nM
IC50 [7]: > 100000 nM
Ratio IC50 [8]: > 7500
Ratio IC50 (Homo sapiens [9]): > 7500
IC50 [10]: > 15000 nM
SMILES: O=C(OCC#CCSc1nnc(-c2cccc3ccccc23)o1)c1ccc(OC(F)(F)F)cc1

The remaining lines, values behind:

SMILES: O=C(OCC#CCNc1nnc(-c2cccc3ccccc23)o1)c1cccs1
Ki [2]: 1300 nM

SMILES: O=C(OCC#CCSc1nnc(-c2cccc3ccccc23)o1)c1cc2ccccc2s1
Ratio IC50 (Homo sapiens [3]): > 7500
Ratio IC50 (Homo sapiens [4]): > 7500
IC50 [2]: < 10 nM
Ki [2]: < 10 nM
Ratio IC50 (Homo sapiens [5]): > 7500
IC50 [6]: > 100000 nM
IC50 [7]: > 100000 nM
Ratio IC50 [8]: > 7500
Ratio IC50 (Homo sapiens [9]): > 7500
IC50 [10]: > 75000 nM

SMILES: O=C(OCC#CCSc1nnc(-c2cccc3ccccc23)o1)c1sc2ccccc2c1Cl
Activity [11]: inactive

SMILES: O=C(OCc1ccc(CSc2nnc(-c3cccc4ccccc34)o2)cc1)c1ccc(F)cc1
Ki [2]: > 70000 nM

SMILES: OCC#CCSc1nnc(-c2cccc3ccccc23)o1
Ki [2]: 3500 nM

SMILES: O=C(OCC#CCSc1nnc(-c2cccc3ccccc23)s1)c1cccs1
solubility [1]: Insoluble

SMILES: O=C(OCC#CCSc1nnc(-c2cccc3ccccc23)o1)c1cnc[nH]1
Ki [12]: 8100 nM
Ki [2]: 1400 nM
Ki [13]: 870 nM

SMILES: O=C(OCC#CCSc1nnc(-c2cccc3ccccc23)o1)c1sc(Cl)c(Cl)c1Cl
Ki [2]: < 10 nM

SMILES: O=C(NCC#CCSc1nnc(-c2cccc3ccccc23)o1)c1cccs1
Ki [2]: 2000 nM

Reference: ChEMBL document CHEMBL1268899, “Discovery of potent and selective inhibitors of human reticulocyte 15-lipoxygenase-1” (J Med Chem, 2010)
